Assay [1] relates to Rattus norvegicus. The assay is described as follows: Percentage of animals failing to emit 50 lever presses within 15 min in rats at a compound dose of 0.005 mg/kg. In kind it is functional. The method in brief: (§1)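 Two-lever drug discrimination in male Sprague–Dawley rats (200–220 g at start), trained against saline on LSD tartrate (0.08 mg/kg), DOI HCl (0.4 mg/kg) or LY293284 (0.025 mg/kg). FR50 food-pellet reinforcement, levers counterbalanced, 15-min sessions at 22–24 °C. %D is the share of tested rats not completing 50 lever presses within 15 min.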

In assay [2] the test system is Rattus norvegicus. The experiment in a line: Percentage of animals failing to emit 50 lever presses within 15 min in rats at a compound dose of 0.01 mg/kg. It counts as functional. The method in brief:
as §1

For assay [3], the system named is Rattus norvegicus. The experiment in a line: Percentage of animals failing to emit 50 lever presses within 15 min in rats at a compound dose of 0.02 mg/kg. In kind it is functional. In short, it runs like this:
as §1

Assay [4] deals with Rattus norvegicus. The assay is described as follows: Percentage of animals emitting >80% of lever presses in rats at a compound dose of 0.030 uM/Kg. In kind it is functional. In short, it runs like this:
(§2)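 Male Sprague–Dawley rats (200–220 g) in a two-lever, FR50 food-reinforced task. Rats were trained to discriminate saline from LSD tartrate (0.08 mg/kg), DOI HCl (0.4 mg/kg) or LY293284 (0.025 mg/kg) in 15-min sessions. %SDL is the share of rats making over 80% of presses on the drug lever. %D is the share failing to make 50 presses within 15 min. ED50 by Litchfield–Wilcoxon log-probit.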

For assay [5], the system named is Rattus norvegicus. The assay is described as follows: Percentage of animals emitting >80% of lever presses in rats at a compound dose of 0.080 uM/Kg. It counts as functional. The method in brief:
as §2

The test system of assay [6] is Rattus norvegicus. The assay is described as follows: Percentage of animals failing to emit 50 lever presses within 15 min in rats at a compound dose of 0.027 mg/kg. It counts as functional. In short, it runs like this: as §1
Assay [7] relates to Rattus norvegicus. The assay is described as follows: Percentage of animals emitting >80% of lever presses in rats at a compound dose of 0.060 uM/Kg. It counts as functional. In short, it runs like this:
as §2

For assay [8], the system named is Rattus norvegicus. The assay is described as follows: Percentage of animals emitting >80% of lever presses in rats at a compound dose of 0.015 uM/Kg. It counts as functional. In short, it runs like this:
as §2

Assay [9] relates to Rattus norvegicus. The experiment in a line: Percentage of animals failing to emit 50 lever presses within 15 min in DOI trained rats at a compound dose of 4 mg/kg. It counts as functional. In short, it runs like this:
as §2

Assay [10] concerns Rattus norvegicus. The experiment in a line: Percentage of animals emitting >80% of lever presses in […] trained rats at a compound dose of 12.6 uM/Kg. In kind it is functional. In short, it runs like this:
as §2

The test system of assay [11] is Rattus norvegicus. The assay is described as follows: Percentage of animals failing to emit 50 lever presses within 15 min in […] trained rats at a compound dose of 8 mg/kg. In kind it is functional. The method in brief:
as §1

Assay [12] has as its system Rattus norvegicus. The assay is described as follows: Percentage of animals emitting >80% of lever presses in DOI trained rats at a compound dose of 50.6 uM/Kg. In kind it is functional. In short, it runs like this:
as §2

The target of assay [13] is 5-hydroxytryptamine receptor 2A (Homo sapiens, UniProt P28223). The assay is described as follows: Compound was tested for the displacement of [125I]DOI from cloned human 5-hydroxytryptamine 2A receptor. The method in brief:
(§3)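 Membranes from AV12 hamster fibroblasts stably expressing human 5-HT2A or 5-HT2C. [125I]DOI was about 0.07–0.15 nM final. Buffer was 50 mM Tris-HCl pH 7.4 with 10 μM pargyline, 9.75 mM MgCl2, 0.5 mM Na2-EDTA and 0.1% Na ascorbate. Incubation was 30 min at 37 °C with about 40 μg protein (2A) or 30 μg (2C). Nonspecific binding used 1 μM ketanserin (2A) or 10 μM mianserin (2C). Read by gamma counting; sigmoid nonlinear regression.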

Assay [14] has as its system Rattus norvegicus. The experiment in a line: Percentage of animals failing to emit 50 lever presses within 15 min in LSD trained rats at a compound dose of 2.0 mg/kg. In kind it is functional. The method in brief: as §2
Assay [15] has as its system Rattus norvegicus. The experiment in a line: Percentage of animals emitting >80% of lever presses in […] trained rats at a compound dose of 50.6 uM/Kg. It counts as functional. In short, it runs like this:
as §2

Assay [16] deals with Rattus norvegicus. The assay is described as follows: Percentage of animals emitting >80% of lever presses in […] trained rats at a compound dose of 6.32 uM/Kg. In kind it is functional. In short, it runs like this: as §2
Assay [17] deals with Rattus norvegicus. The assay is described as follows: Percentage of animals emitting >80% of lever presses in LSD trained rats at a compound dose of 50.6 uM/Kg. It counts as functional. In short, it runs like this: as §2
For assay [18], the system named is Rattus norvegicus. The assay is described as follows: Percentage of animals failing to emit 50 lever presses within 15 min in […] trained rats at a compound dose of 2 mg/kg. It counts as functional. The method in brief: as §1
For assay [19], the system named is Rattus norvegicus. The experiment in a line: Percentage of animals emitting >80% of lever presses in LSD trained rats at a compound dose of 12.6 uM/Kg. It counts as functional. In short, it runs like this: as §2
The test system of assay [20] is Rattus norvegicus. The assay is described as follows: Percentage of animals failing to emit 50 lever presses within 15 min in LSD trained rats at a compound dose of 8.0 mg/kg. In kind it is functional. The method in brief: as §1
Assay [21] concerns the target T1, 5-hydroxytryptamine receptor 2C (Homo sapiens, UniProt P28335).
T1 sequence (P28335 whole entry): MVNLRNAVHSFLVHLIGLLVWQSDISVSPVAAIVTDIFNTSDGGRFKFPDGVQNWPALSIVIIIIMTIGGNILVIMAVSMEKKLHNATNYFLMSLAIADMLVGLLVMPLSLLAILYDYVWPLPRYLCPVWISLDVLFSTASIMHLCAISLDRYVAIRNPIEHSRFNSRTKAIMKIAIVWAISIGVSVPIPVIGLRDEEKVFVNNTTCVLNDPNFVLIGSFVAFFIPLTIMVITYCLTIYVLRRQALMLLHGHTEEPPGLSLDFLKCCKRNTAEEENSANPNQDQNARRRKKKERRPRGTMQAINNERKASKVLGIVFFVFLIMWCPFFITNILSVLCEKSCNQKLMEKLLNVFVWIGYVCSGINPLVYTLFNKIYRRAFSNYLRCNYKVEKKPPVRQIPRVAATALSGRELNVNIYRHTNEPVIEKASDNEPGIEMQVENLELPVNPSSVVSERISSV
The assay is described as follows: Compound was tested for the displacement of [125I]DOI from cloned human 5-hydroxytryptamine 2C receptor. The method in brief: as §3

Assay [22] deals with Rattus norvegicus. The experiment in a line: Percentage of animals emitting >80% of lever presses in […] trained rats at a compound dose of 25.3 uM/Kg. It counts as functional. In short, it runs like this: as §2
The subject of assay [23] is Rattus norvegicus. The experiment in a line: Percentage of animals emitting >80% of lever presses in DOI trained rats at a compound dose of 25.3 uM/Kg. In kind it is functional. The method in brief: as §2
Assay [24] relates to Rattus norvegicus. The assay is described as follows: Percentage of animals emitting >80% of lever presses in LSD trained rats at a compound dose of 25.3 uM/Kg. In kind it is functional. The method in brief: as §2
The test system of assay [25] is Rattus norvegicus. The experiment in a line: Percentage of animals failing to emit 50 lever presses within 15 min in […] trained rats at a compound dose of 4 mg/kg. It counts as functional. In short, it runs like this:
as §1

In assay [26] the test system is Rattus norvegicus. The experiment in a line: Percentage of animals failing to emit 50 lever presses within 15 min in LSD trained rats at a compound dose of 16 mg/kg. It counts as functional. In short, it runs like this: as §2
The subject of assay [27] is Rattus norvegicus. The assay is described as follows: Percentage of animals failing to emit 50 lever presses within 15 min in DOI trained rats at a compound dose of 8 mg/kg. It counts as functional. The method in brief: as §2
For assay [28], the target named is 5-hydroxytryptamine receptor 2B (Homo sapiens, UniProt P41595). The assay is described as follows: Compound was tested for the displacement of [3H]5-HT from cloned human 5-hydroxytryptamine 2B receptor. In short, it runs like this: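 Membranes from AV12 cells stably expressing human 5-HT2B, 100–150 μg protein. [3H]-5-HT was about 2 nM (1.7–2.5 nM) final. Buffer was 50 mM Tris pH 7.4 with 3 mM CaCl2, 10 μM pargyline and 0.1% ascorbic acid. Drug dilutions spanned 6 log units. Incubation was 15 min at 37 °C. Nonspecific binding used 10 μM 5-HT or 1-NP. PEI-soaked GF/B filtration, scintillation counting, triplicate, sigmoid nonlinear regression.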

Assay [29] concerns Rattus norvegicus. The assay is described as follows: Percentage of animals emitting >80% of lever presses in LSD trained rats at a compound dose of 6.32 uM/Kg. It counts as functional. In short, it runs like this:
as §2

Assay [30] concerns Rattus norvegicus. The experiment in a line: Percentage of animals failing to emit 50 lever presses within 15 min in LSD trained rats at a compound dose of 4.0 mg/kg. It counts as functional. The method in brief:
as §1

Assay [31] concerns the target T2, 5-hydroxytryptamine receptor 1A (Rattus norvegicus, UniProt P19327).
T2 sequence (P19327 whole entry): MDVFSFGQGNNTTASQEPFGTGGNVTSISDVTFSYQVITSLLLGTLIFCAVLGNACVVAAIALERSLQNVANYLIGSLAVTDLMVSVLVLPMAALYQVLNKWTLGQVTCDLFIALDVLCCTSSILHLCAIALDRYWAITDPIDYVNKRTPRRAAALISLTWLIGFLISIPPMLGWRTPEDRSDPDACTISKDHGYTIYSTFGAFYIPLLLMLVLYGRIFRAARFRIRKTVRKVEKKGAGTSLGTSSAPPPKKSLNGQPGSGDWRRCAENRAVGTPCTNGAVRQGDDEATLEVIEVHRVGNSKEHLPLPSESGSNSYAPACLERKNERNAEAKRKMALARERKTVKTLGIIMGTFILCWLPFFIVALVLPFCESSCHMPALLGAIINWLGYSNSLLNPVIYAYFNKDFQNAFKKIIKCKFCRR
The assay is described as follows: Compound was tested for the displacement of [3H]-8-OH- DPAT from rat brain 5-hydroxytryptamine 1A receptor. The method in brief: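 Pooled rat hippocampal membranes were preincubated at 37 °C. Buffer was 50 mM Tris HCl pH 7.4 with 0.5 mM Na2EDTA, 10 mM MgCl2, 0.1% Na ascorbate and pargyline. 200–400 μg protein was incubated with [3H]-8-OH-DPAT for 15 min at 37 °C, then GF/C filtered and scintillation counted. Nonspecific binding was defined with 10 μM 5-HT. Triplicate tubes.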

Assay [32] concerns Rattus norvegicus. The assay is described as follows: Percentage of animals failing to emit 50 lever presses within 15 min in […] trained rats at a compound dose of 16 mg/kg. It counts as functional. The method in brief: as §1
The test system of assay [33] is Rattus norvegicus. The experiment in a line: Percentage of animals failing to emit 50 lever presses within 15 min in DOI trained rats at a compound dose of 16 mg/kg. In kind it is functional. The method in brief:
as §2

Assay [34] deals with Rattus norvegicus. The experiment in a line: Percentage of animals emitting >80% of lever presses in DOI trained rats at a compound dose of 12.6 uM/Kg. It counts as functional. The method in brief: as §2

Chain of 5-hydroxytryptamine receptor 2B (P41595 whole entry): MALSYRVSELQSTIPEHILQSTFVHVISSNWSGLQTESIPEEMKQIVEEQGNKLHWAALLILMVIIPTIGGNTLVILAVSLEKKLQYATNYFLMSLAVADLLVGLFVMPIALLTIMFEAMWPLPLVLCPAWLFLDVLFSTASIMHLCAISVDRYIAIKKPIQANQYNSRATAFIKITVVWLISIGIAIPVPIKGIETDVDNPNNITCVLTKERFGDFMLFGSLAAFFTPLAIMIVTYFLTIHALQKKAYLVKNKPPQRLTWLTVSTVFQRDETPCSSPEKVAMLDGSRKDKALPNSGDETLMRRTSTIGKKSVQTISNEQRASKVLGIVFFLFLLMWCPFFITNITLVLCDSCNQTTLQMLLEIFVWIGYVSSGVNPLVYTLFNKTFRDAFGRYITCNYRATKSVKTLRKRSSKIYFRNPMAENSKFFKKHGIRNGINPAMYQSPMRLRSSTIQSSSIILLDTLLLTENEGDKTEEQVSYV
Chain of 5-hydroxytryptamine receptor 2A (P28223 whole entry): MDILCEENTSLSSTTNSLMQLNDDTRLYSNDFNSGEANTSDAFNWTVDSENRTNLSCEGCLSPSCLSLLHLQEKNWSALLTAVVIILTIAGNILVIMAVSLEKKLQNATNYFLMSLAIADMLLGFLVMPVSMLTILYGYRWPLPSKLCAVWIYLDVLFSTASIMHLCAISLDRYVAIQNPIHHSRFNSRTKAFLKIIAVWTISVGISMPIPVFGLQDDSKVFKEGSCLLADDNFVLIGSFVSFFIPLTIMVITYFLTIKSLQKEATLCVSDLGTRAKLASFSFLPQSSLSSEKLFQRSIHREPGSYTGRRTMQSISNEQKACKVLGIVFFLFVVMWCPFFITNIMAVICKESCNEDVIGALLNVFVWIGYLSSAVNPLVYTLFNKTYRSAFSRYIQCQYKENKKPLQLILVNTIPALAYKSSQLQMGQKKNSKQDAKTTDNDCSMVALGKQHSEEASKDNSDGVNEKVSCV

In the case of `CCCN(CCC)C1Cc2c[nH]c3ccc(C(C)=O)c(c23)C1` (centres undefined) [LY-293284], the D in assay [1] turned out to be 8%; in assay [2], 0%; in assay [3], 0%; in assay [6], 27%. Besides, the SDL came to 45% in [4], 100% in assay [5], 83% in assay [7] and 9% in assay [8].

On to `CN(C)CCc1c[nH]c2ccsc12`, for which the D in assay [9] is listed as 11%; in [11], 22%; in assay [14], 25%; in [18] it was 8%; in assay [20], 36%; in assay [25], 30%. For the same compound, the D in [26] is recorded as 62.5%; in assay [27], 78%; in assay [30], 22%; in assay [32] it was 0%; in [33], 62.5%. Also, the SDL in assay [10] was determined as 57%; in assay [12] it was 0%; in assay [15], 83%; in [16] it was 50%; in [17], 0%; in [19] it was 43%. The SDL in assay [22] stood at 71%; in assay [23] it was 0%; in [24], 12.5%; in assay [29], 0%; in [34], 37.5%. The Ki was 276 nM in [13], 64 nM in assay [21], 214 nM in assay [28] and 76 nM in assay [31].

For the origin of these results see ChEMBL document CHEMBL1132613 (J Med Chem, 1999).
